Results on 22 compounds are retold here after ChEMBL document CHEMBL4732210, “Discovery of new phenyl sulfonyl-pyrimidine carboxylate derivatives as the potential multi-target drugs with effective anti-Alzheimer's action: Design, synthesis, crystal structure and in-vitro biological evaluation” (Eur J Med Chem, 2021).

For one assay, the species on record is Homo sapiens. Description: Selectivity index, ratio of IC50 for BuChE in human serum to IC50 for AChE in human erythrocytes measured by DTNB reagent based Ellman's method. The assay is classed as cell-based.
The target in assay [1] is Amyloid-beta precursor protein (Homo sapiens) (UniProt P05067). Description: Inhibition of amyloid beta (1 to 42) (unknown origin) aggregation at 22 uM measured after 24 hrs by Transmission electron microscopy method. In short, it runs like this: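 Aβ1-42 (44 μM) co-incubated with compound (22 μM) at 37 °C for 24 h. 10 μL aliquots placed on carbon-coated copper grids, stained with 1% uranyl acetate, blotted and dried 15 min at room temperature. Fibril morphology imaged by […]TEM. Controls were Aβ1-42 alone at 37 °C for 24 h and Aβ1-42 alone at 0 h.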

For assay [2] the target is unchanged. Kind of assay: Inhibition of self-induced amyloid beta (1 to 42) (unknown origin) aggregation assessed as reduced particle size at 10 uM measured after 48 hrs by Dynamic light scattering analysis. In short, it runs like this:
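Aβ1-42 stock (100 μM) in PBS pH 7.4, […], incubated with compound (10 μM) in the dark at 37 °C for 48 h. Particle size distribution then measured by dynamic light scattering.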

The target in assay [3] is Acetylcholinesterase (Homo sapiens) (UniProt P22303). Kind of assay: Inhibition of AChE in human erythrocytes assessed as inhibition of AChE-induced amyloid beta(1 to 42) aggregation at Abeta42:compound concentration ratio of 10:20 measured after 48 hrs by thioflavin-T assay. The assay is classed as cell-based. The following applies: Erythrocyte. An outline of the steps: (§1)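 Aβ1-42 (stock in 1% ammonium hydroxide; final 10 μM) plus human erythrocyte AChE. Incubated 48 h at 37 °C with or without compound (5, 10, 20 μM; DMSO stock diluted in PBS pH 7.4). Then diluted in 50 mM glycine-NaOH pH 8.0 containing 5 μM thioflavin T. Fluorescence normalised to control; three separate experiments.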

The target is the same in assay [4]. Kind of assay: Non-competitive inhibition of AChE in human erythrocytes assessed as decrease in Vmax with constant Km measured at 2 mins interval for 10 mins by Lineweaver-Burk plot analysis. The assay is classed as cell-based. The conditions noted are these: Erythrocyte. An outline of the steps:
(§2)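 Human AChE kinetics in the Ellman DTNB assay. Inhibitor at 25, 50 and 100 nM, each with six ATCI concentrations, against an inhibitor-free series. Activity read every 2 min over 10 min. Km and Vmax from Michaelis–Menten non-linear regression; mechanism from Lineweaver–Burk plots; Ki from Dixon plot over four inhibitor concentrations and from slope/intercept replots. Triplicate.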

Assay [5] has the same target. Description: Non-competitive inhibition of AChE in human erythrocytes assessed as ratio of Vmax to Km at 100 nM measured at 2 mins interval for 10 mins by Lineweaver-Burk plot analysis. The assay is classed as cell-based. The conditions noted are these: Erythrocyte. In short, it runs like this:
as §2

For assay [6] the target is unchanged. Description: Inhibition of AChE in human erythrocytes assessed as inhibition of AChE-induced amyloid beta(1 to 42) aggregation at Abeta42:compound concentration ratio of 10:10 measured after 48 hrs by thioflavin-T assay. The assay is classed as cell-based. The following applies: Erythrocyte. An outline of the steps:
as §1

The target is the same in assay [7]. Kind of assay: Inhibition of AChE in human erythrocytes assessed as inhibition of AChE-induced amyloid beta (1 to 42) aggregation by measuring reduced particle size at 10 uM measured after 48 hrs by Dynamic light scattering analysis. The assay is classed as cell-based. The conditions noted are these: Erythrocyte. An outline of the steps:
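Aβ1-42 with AChE (10 unit/mL) incubated with compound at 10 μM in PBS pH 7.4, in the dark for 48 h at 37 °C. Particle size distribution then measured by dynamic light scattering.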

Assay [8] has the same target. Kind of assay: Non-competitive inhibition of AChE in human erythrocytes assessed as ratio of Vmax to Km at 25 nM measured at 2 mins interval for 10 mins by Lineweaver-Burk plot analysis. The conditions noted are these: Erythrocyte. The assay is classed as cell-based. In short, it runs like this:
as §2

For assay [9] the target is unchanged. Description: Non-competitive inhibition of AChE in human erythrocytes assessed as ratio of Vmax to Km at 50 nM measured at 2 mins interval for 10 mins by Lineweaver-Burk plot analysis. The assay is classed as cell-based. The conditions noted are these: Erythrocyte. In short, it runs like this: as §2
In a further assay the test system is MC65. Kind of assay: Neuroprotective activity in human MC65 cells cultured in TC-deficient medium assessed as inhibition of TC-deficiency induced oxidative stress by measuring increase in cell viability at 1 to 80 uM measured after 12 hrs by MTT assay. The following applies: dose 1-80 µM. The assay is classed as functional, cell-based. An outline of the steps: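 MC65 cells grown in MEM, PBS-washed and resuspended in MEM, then seeded at 5×10⁴ cells/well with or without TC. Compounds (80–1 μM) added to TC-free wells and incubated 12 h at 37 °C. MTT (5 mg/ml) added for a further 4 h; formazan dissolved in DMSO:H₂O 1:1 and read at 570 nm. Viability expressed as % of +TC control. Triplicate wells, three runs.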

Active and inactive are the calls of the source. The calls are words filed in the database; no cut-off is given here.

Sequence of Amyloid-beta precursor protein (Homo sapiens) (P05067 whole entry): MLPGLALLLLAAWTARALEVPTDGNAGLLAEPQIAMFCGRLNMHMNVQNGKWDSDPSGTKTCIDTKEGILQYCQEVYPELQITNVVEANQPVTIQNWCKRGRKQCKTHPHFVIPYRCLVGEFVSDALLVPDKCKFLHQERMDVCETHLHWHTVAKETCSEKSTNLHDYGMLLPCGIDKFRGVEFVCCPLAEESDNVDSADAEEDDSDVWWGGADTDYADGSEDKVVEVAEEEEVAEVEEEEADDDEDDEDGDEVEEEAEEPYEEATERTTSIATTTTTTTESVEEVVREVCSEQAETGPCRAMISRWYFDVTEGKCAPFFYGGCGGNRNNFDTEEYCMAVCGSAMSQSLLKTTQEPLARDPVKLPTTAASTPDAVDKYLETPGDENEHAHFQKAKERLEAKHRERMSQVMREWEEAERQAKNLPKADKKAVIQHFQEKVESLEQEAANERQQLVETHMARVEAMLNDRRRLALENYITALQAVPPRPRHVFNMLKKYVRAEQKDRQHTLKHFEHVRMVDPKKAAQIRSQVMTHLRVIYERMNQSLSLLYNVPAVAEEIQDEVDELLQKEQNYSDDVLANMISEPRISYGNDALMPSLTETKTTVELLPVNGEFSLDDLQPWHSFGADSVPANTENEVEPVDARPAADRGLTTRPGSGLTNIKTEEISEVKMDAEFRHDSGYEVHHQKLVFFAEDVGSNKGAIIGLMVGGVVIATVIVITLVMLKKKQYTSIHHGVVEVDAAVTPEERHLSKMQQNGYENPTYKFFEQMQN
Sequence of Acetylcholinesterase (Homo sapiens) (P22303 whole entry): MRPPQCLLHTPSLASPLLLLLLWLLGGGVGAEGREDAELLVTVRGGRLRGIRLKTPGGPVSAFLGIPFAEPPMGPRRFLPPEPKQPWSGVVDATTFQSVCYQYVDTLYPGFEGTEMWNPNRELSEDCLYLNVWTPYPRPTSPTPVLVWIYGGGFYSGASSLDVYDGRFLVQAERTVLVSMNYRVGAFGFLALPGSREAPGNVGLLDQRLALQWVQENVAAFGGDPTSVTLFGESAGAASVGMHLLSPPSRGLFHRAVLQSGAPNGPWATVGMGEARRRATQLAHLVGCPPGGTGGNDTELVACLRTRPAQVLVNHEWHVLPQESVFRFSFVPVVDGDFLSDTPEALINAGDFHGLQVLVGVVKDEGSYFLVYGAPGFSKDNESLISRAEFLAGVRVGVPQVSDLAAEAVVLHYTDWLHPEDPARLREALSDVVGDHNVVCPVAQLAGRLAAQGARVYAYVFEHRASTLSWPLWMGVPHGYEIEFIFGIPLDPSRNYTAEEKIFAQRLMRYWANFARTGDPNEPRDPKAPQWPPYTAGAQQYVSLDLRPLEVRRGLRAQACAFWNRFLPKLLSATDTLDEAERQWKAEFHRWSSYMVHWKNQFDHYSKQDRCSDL

As for `CCOC(=O)c1c(C)nc(N2CCN(S(=O)(=O)c3ccc(NC(C)=O)c(F)c3)CC2)nc1-c1ccccc1`, the Ratio IC50 in the assay listed under Homo sapiens was 0.35.
Regarding `CCOC(=O)c1c(C)nc(N2CCN(S(=O)(=O)c3ccc(NC(C)=O)c(Cl)c3)CC2)nc1-c1ccc(OC)cc1`, the Ratio IC50 in the assay listed under Homo sapiens was 0.4.
Still for that read-out and setting: the figure for `CCOC(=O)c1c(C)nc(N2CCN(S(=O)(=O)c3ccc(NC(C)=O)c(OC)c3)CC2)nc1-c1ccc(OC)cc1` is 0.4; for `CCOC(=O)c1c(C)nc(N2CCN(S(=O)(=O)c3ccc(NC(C)=O)c(F)c3)CC2)nc1-c1ccc(OC)c(OC)c1` it is 0.41; for `CCOC(=O)c1c(C)nc(N2CCN(S(=O)(=O)c3ccc(N)c(Cl)c3)CC2)nc1-c1ccccc1` it is 0.57.
With `CCOC(=O)c1c(C)nc(N2CCN(S(=O)(=O)c3ccc(N)c(Cl)c3)CC2)nc1-c1ccc(OC)cc1`, the Ratio IC50 in the assay filed under Homo sapiens was 0.43.
Same read-out and setting: as for `CCOC(=O)c1c(C)nc(N2CCN(S(=O)(=O)c3ccc(NC(C)=O)c(Cl)c3)CC2)nc1-c1ccccc1`, the figure is 0.61; as for `CCOC(=O)c1c(C)nc(N2CCN(S(=O)(=O)c3ccc(NC(C)=O)cc3)CC2)nc1-c1ccc(OC)c(OC)c1`, 0.35.
As for `CCOC(=O)c1c(C)nc(N2CCN(S(=O)(=O)c3ccc(NC(C)=O)cc3)CC2)nc1-c1ccccc1`, in the assay filed under Homo sapiens, the Ratio IC50 was 0.54.
The same measure, in the same setting: as for `CCOC(=O)c1c(C)nc(N2CCN(S(=O)(=O)c3ccc(N)c(F)c3)CC2)nc1-c1ccc(OC)cc1`, the figure is 0.64.
Still for that read-out and setting: as for `CCOC(=O)c1c(C)nc(N2CCN(S(=O)(=O)c3ccc(N)cc3)CC2)nc1-c1ccc(OC)c(OC)c1`, the figure is 0.31; as for `CCOC(=O)c1c(C)nc(N2CCN(S(=O)(=O)c3ccc(NC(C)=O)cc3)CC2)nc1-c1ccc(OC)cc1`, 0.42.
As to `CCOC(=O)c1c(C)nc(N2CCN(S(=O)(=O)c3ccc(NC(C)=O)c(OC)c3)CC2)nc1-c1ccccc1`, the Ratio IC50 in the assay filed under Homo sapiens was found to be 0.42.
Still for that read-out and setting: as for `CCOC(=O)c1c(C)nc(N2CCN(S(=O)(=O)c3ccc(N)c(OC)c3)CC2)nc1-c1ccc(OC)cc1`, the figure is 0.36; as for `CCOC(=O)c1c(C)nc(N2CCN(S(=O)(=O)c3ccc(N)c(OC)c3)CC2)nc1-c1ccccc1`, 0.29.
In the case of `CCOC(=O)c1c(C)nc(N2CCN(S(=O)(=O)c3ccc(N)c(OC)c3)CC2)nc1-c1ccc(OC)c(OC)c1`, the Ratio IC50 in the assay filed under Homo sapiens came to 0.4.
With `CCOC(=O)c1c(C)nc(N2CCN(S(=O)(=O)c3ccc(NC(C)=O)c(Cl)c3)CC2)nc1-c1ccc(OC)c(OC)c1`, the Ratio IC50 in the assay filed under Homo sapiens is 0.23. For the same compound, the inhibition entry in [1], in assay [2], in [4] and in assay [7] was “Active” throughout. Further, the inhibition in assay [3] was determined as 51.3%; in assay [6], 35.5%. For the same compound, the Vmax/Km is 0.056 in assay [5], 0.094 in assay [8] and 0.076 in assay [9].
As to `CCOC(=O)c1c(C)nc(N2CCN(S(=O)(=O)c3ccc(N)c(F)c3)CC2)nc1-c1ccc(OC)c(OC)c1`, the Ratio IC50 in the assay listed under Homo sapiens was determined as 0.37.
Turning to `CCOC(=O)c1c(C)nc(N2CCN(S(=O)(=O)c3ccc(N)c(Cl)c3)CC2)nc1-c1ccc(OC)c(OC)c1`, in the assay listed under Homo sapiens, the Ratio IC50 worked out at 0.28. The inhibition entry in [1], in assay [2] and in assay [7] was “Active” in each case. Also, the inhibition in [3] turned out to be 35.3%; in [6], 22.2%. Besides, the result in the assay on MC65 was Active.
`CCOC(=O)c1c(C)nc(N2CCN(S(=O)(=O)c3ccc(NC(C)=O)c(F)c3)CC2)nc1-c1ccc(OC)cc1`: the Ratio IC50 in the assay filed under Homo sapiens turned out to be 0.42.
Still for that read-out and setting: as for `CCOC(=O)c1c(C)nc(N2CCN(S(=O)(=O)c3ccc(NC(C)=O)c(OC)c3)CC2)nc1-c1ccc(OC)c(OC)c1`, the figure is 0.38; as for `CCOC(=O)c1c(C)nc(N2CCN(S(=O)(=O)c3ccc(N)cc3)CC2)nc1-c1ccc(OC)cc1`, 0.33.
